Measurements reported in publication PMC7655718 (The Journal of antibiotics, 2020).
In brackets after ≈: the same amount, converted by molar mass.

Experiments:
[1] = tested on: B. subtilis ATCC 6623 (Bs); assay: MIC, microdilution with resazurin; assay type: cell-based, Bacillus subtilis; settings: Bacillus subtilis, ATCC6623, read-out: MIC Bs
[2] = tested on: S. aureus ATCC 700699 (Sa99); assay: MIC, microdilution with resazurin; assay type: cell-based; settings: Staphylococcus aureus, ATCC700699, read-out: MIC Sa99
In short: (§1)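 Compounds dissolved in DMSO at 2 mg/mL. Overnight blood-agar colonies were suspended in PBS to 0.5 McFarland, then diluted in Mueller Hinton broth to about 1x10^6 cfu/mL with resazurin (1:1000 of 0.1% w/v stock). Twofold DMSO dilutions were added 1:40, giving 50 to 0.4 μg/mL at 2.5% DMSO. Incubation was 35 °C for 16-20 h. Blue/non-turbid wells counted as inhibited, pink/turbid as grown.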

[3] = tested on: tested Gram-positive bacterial strains; assay: MIC, text summary over tested Gram-positive strains; assay type: cell-based
[4] = tested on: A. baumannii ATCC 19606 (type strain, Ab06); assay: MIC and MBC; assay type: cell-based, Acinetobacter baumannii; settings: Acinetobacter baumannii, ATCC19606, read-out: MIC Ab06
In short: as §1

[5] = tested on: A. baumannii ATCC 747 (Ab47); assay: MIC, microdilution with resazurin; assay type: cell-based, Acinetobacter baumannii; settings: Acinetobacter baumannii, ATCC747, read-out: MIC Ab47
In short: as §1

[6] = tested on: S. aureus BAA-2312 (Sa12); assay: MIC, microdilution with resazurin; assay type: cell-based; settings: Staphylococcus aureus, BAA2312, read-out: MIC Sa12
In short: as §1

[7] = tested on: S. aureus ATCC 25923 (Sa23); assay: MIC, microdilution with resazurin; assay type: cell-based; settings: Staphylococcus aureus, ATCC25923, read-out: MIC Sa23
In short: as §1

[8] = tested on: S. aureus ATCC 33591 (Sa91); assay: MIC, microdilution with resazurin; assay type: cell-based; settings: Staphylococcus aureus, ATCC33591, read-out: MIC Sa91
In short: as §1

[9] = tested on: S. epidermidis 700296 (Se); assay: MIC, microdilution with resazurin; assay type: cell-based; settings: Staphylococcus epidermidis, read-out: MIC Se
In short: as §1

[10] = tested on: S. aureus ATCC 33592 (Sa92); assay: MIC, microdilution with resazurin; assay type: cell-based; settings: Staphylococcus aureus, ATCC33592, read-out: MIC Sa92
In short: as §1

## O=C(O)c1ccc(-n2cc(/C=N/Nc3ccccc3)c(-c3ccc4ccccc4c3)n2)cc1 [Compound 6]
[1]
  MIC: 25 µg/mL (≈ 57.8 µM)
[2]
  MIC: 12.5 µg/mL (≈ 28.9 µM)
[3]; Staphylococcus aureus, read-out: MIC value against S. aureus strains
  MIC: 25 µg/mL (≈ 57.8 µM)
[4]
  MIC: > 50 µg/mL
[5]
  MIC: > 50 µg/mL
[6]
  MIC: 25 µg/mL (≈ 57.8 µM)
[7]
  MIC: 25 µg/mL (≈ 57.8 µM)
[8]
  MIC: > 25 µg/mL
[9]
  MIC: 25 µg/mL (≈ 57.8 µM)
[10]
  MIC: 12.5 µg/mL (≈ 28.9 µM)

## O=C(O)c1ccc(-n2cc(/C=N/Nc3ccc([N+](=O)[O-])cc3)c(-c3ccc4ccccc4c3)n2)cc1 [Compound 27]
[1]
  MIC: > 50 µg/mL
[2]
  MIC: > 50 µg/mL
[3]
  antimicrobial activity against the tested strains: eliminated the activity
[4]
  MIC: > 50 µg/mL
[5]
  MIC: > 50 µg/mL
[6]
  MIC: > 50 µg/mL
[7]
  MIC: > 50 µg/mL
[8]
  MIC: > 50 µg/mL
[9]
  MIC: > 50 µg/mL
[10]
  MIC: > 50 µg/mL

## O=C(O)c1ccc(-n2cc(/C=N/NC3=NCCN3)c(-c3ccc4ccccc4c3)n2)cc1 [Compound 33]
[1]
  MIC: > 50 µg/mL
[2]
  MIC: > 50 µg/mL
[3]
  antimicrobial activity against the tested strains: failed to show any remarkable antimicrobial activity
[4]
  MIC: > 50 µg/mL
[5]
  MIC: > 50 µg/mL
[6]
  MIC: > 50 µg/mL
[7]
  MIC: > 50 µg/mL
[8]
  MIC: > 50 µg/mL
[9]
  MIC: > 50 µg/mL
[10]
  MIC: > 50 µg/mL

## CN1CCN(/N=C/c2cn(-c3ccc(C(=O)O)cc3)nc2-c2ccc3ccccc3c2)CC1 [Compound 31]
[1]
  MIC: > 50 µg/mL
[2]
  MIC: > 50 µg/mL
[3]
  antimicrobial activity against the tested strains: failed to show any remarkable antimicrobial activity
[4]
  MIC: > 50 µg/mL
[5]
  MIC: > 50 µg/mL
[6]
  MIC: > 50 µg/mL
[7]
  MIC: > 50 µg/mL
[8]
  MIC: > 50 µg/mL
[9]
  MIC: > 50 µg/mL
[10]
  MIC: > 50 µg/mL

## CCc1ccccc1N/N=C/c1cn(-c2ccc(C(=O)O)cc2)nc1-c1ccc2ccccc2c1 [Compound 12]
[1]
  MIC: 25 µg/mL (≈ 54.3 µM)
[2]
  MIC: 12.5 µg/mL (≈ 27.1 µM)
[3]
  antimicrobial activity against the tested strains: reduced the potency drastically
[4]
  MIC: > 50 µg/mL
[5]
  MIC: > 50 µg/mL
[6]
  MIC: 25 µg/mL (≈ 54.3 µM)
[7]
  MIC: 25 µg/mL (≈ 54.3 µM)
[8]
  MIC: 25 µg/mL (≈ 54.3 µM)
[9]
  MIC: > 25 µg/mL
[10]
  MIC: 12.5 µg/mL (≈ 27.1 µM)

## COc1ccc(N/N=C/c2cn(-c3ccc(C(=O)O)cc3)nc2-c2ccc3ccccc3c2)cc1 [Compound 13]
[1]
  MIC: > 25 µg/mL
[2]
  MIC: 12.5 µg/mL (≈ 27 µM)
[3]
  antimicrobial activity against the tested strains: reduced the potency drastically
[4]
  MIC: > 50 µg/mL
[5]
  MIC: > 50 µg/mL
[6]
  MIC: > 25 µg/mL
[7]
  MIC: > 25 µg/mL
[8]
  MIC: 25 µg/mL (≈ 54.1 µM)
[9]
  MIC: > 25 µg/mL
[10]
  MIC: 25 µg/mL (≈ 54.1 µM)

## O=C(O)c1ccc(N/N=C/c2cn(-c3ccc(C(=O)O)cc3)nc2-c2ccc3ccccc3c2)cc1 [Compound 28]
[1]
  MIC: > 50 µg/mL
[2]
  MIC: > 50 µg/mL
[3]
  antimicrobial activity against the tested strains: eliminated the activity
[4]
  MIC: > 50 µg/mL
[5]
  MIC: > 50 µg/mL
[6]
  MIC: > 50 µg/mL
[7]
  MIC: > 50 µg/mL
[8]
  MIC: > 50 µg/mL
[9]
  MIC: > 50 µg/mL
[10]
  MIC: > 50 µg/mL

## COC(=O)N/N=C/c1cn(-c2ccc(C(=O)O)cc2)nc1-c1ccc2ccccc2c1 [Compound 34]
[1]
  MIC: > 50 µg/mL
[2]
  MIC: > 50 µg/mL
[3]
  antimicrobial activity against the tested strains: failed to show any remarkable antimicrobial activity
[4]
  MIC: > 50 µg/mL
[5]
  MIC: > 50 µg/mL
[6]
  MIC: > 50 µg/mL
[7]
  MIC: > 50 µg/mL
[8]
  MIC: > 50 µg/mL
[9]
  MIC: > 50 µg/mL
[10]
  MIC: > 50 µg/mL

## CN(C)/N=C/c1cn(-c2ccc(C(=O)O)cc2)nc1-c1ccc2ccccc2c1 [Compound 29]
[1]
  MIC: > 25 µg/mL
[2]
  MIC: 25 µg/mL (≈ 65 µM)
[3]
  antimicrobial activity against the tested strains: did not show any activity
[4]
  MIC: > 50 µg/mL
[5]
  MIC: > 50 µg/mL
[6]
  MIC: > 50 µg/mL
[7]
  MIC: > 25 µg/mL
[8]
  MIC: > 50 µg/mL
[9]
  MIC: > 25 µg/mL
[10]
  MIC: > 25 µg/mL

## CN(/N=C/c1cn(-c2ccc(C(=O)O)cc2)nc1-c1ccc2ccccc2c1)c1ccccc1 [Compound 7]
[1]
  MIC: > 50 µg/mL
[2]
  MIC: 1.56 µg/mL (≈ 3.49 µM)
[4]
  MIC: > 50 µg/mL
[5]
  MIC: > 50 µg/mL
[6]
  MIC: > 50 µg/mL
[7]
  MIC: > 50 µg/mL
[8]
  MIC: > 50 µg/mL
[9]
  MIC: > 50 µg/mL
[10]
  MIC: 1.56 µg/mL (≈ 3.49 µM)
